Assay outcomes deposited in PubChem by Broad Institute.
rRNA inh HTS: inhibits bacterial ribosomal RNA function over humanized ribosomes | GFP signal change (wild-type ribosome), % (no concentration beside the values) | actives 1.6% (n = 350,000) | AID 720706 | E. coli WT GFP vs humanized-ribosome RFP mutants, fluorescence, 24 h; stronger effect = lower value; DMSO median 0, no signal -100;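 active = significant combined selectivity score with lowered wild-type GFP, culture density cut under 30%, mutant RFP and density less affected; inactive = any of these conditions unmet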
FN deposition inh: fibronectin deposition inhibition; AH1F fibroblasts, Alexa488-fibronectin deposition fluorescence, overnight; actives 0.086% (n = 350,000); AID 743247; inhibition, % at 12.6 µM;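 active = mean inhibition across replicates of 30% or more, regardless of how many single replicates reach that level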;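 note: positive control wells lacked labelled fibronectin entirely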
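Material: AH1F fibroblast monolayer depositing Alexa488-labelled fibronectin into matrix | Input: 10000 AH1F cells/well | Medium: DMEM plus 2% serum, read in PBS | Reagent: Alexa488-fibronectin, 24 nM final in well | Compound dosing: One dose per compound, pinned | Schedule: 1 h adhesion, overnight exposure | Measured by: Fluorescence at 485 nm excitation, 525 nm emission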
E-selectin induc: E-selectin induction on HUVECs; HUVEC E-selectin immunofluorescence imaging; normalized: neutral wells 0, TNF-alpha wells 100; activation, % at 7.58 µM; actives 0.37% (n = 260,000); AID 686992;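 active = mean E-selectin-positive cell signal at least 10% of the positive control, reached in at least 60% of replicates, without over 20% cell loss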
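Test system: HUVEC; input: 3,000 HUVEC/well; measured by: immunofluorescence imaging; read-out: % PE-positive cells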
SIRT5 block: blocks human SIRT5 desuccinylation of peptide. Q9NXA8. inhibition, % at 15 µM. actives 1.1% (n = 330,000). AID 652115. Purified SirT5, succinyl-peptide AMC, trypsin-coupled fluorescence; in the data active = inhibition above about 15%
Target sequence (Q9NXA8 whole entry, looked up): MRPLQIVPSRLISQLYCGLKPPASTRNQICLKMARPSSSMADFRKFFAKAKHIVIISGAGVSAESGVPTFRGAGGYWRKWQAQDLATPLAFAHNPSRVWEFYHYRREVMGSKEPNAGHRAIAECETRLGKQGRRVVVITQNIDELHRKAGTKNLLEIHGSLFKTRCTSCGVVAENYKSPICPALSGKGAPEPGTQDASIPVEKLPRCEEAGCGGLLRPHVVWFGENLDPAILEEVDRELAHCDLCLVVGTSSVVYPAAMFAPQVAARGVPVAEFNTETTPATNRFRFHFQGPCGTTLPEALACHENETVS
Statin myotox sup: suppression of simvastatin myotoxicity. C2C12 myotubes + simvastatin, ATP luminescence, 48 h; scaled: DMSO 0, geranylgeraniol control 100. rescue of ATP level, % at 7.49 µM. actives 0.78% (n = 330,000);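 active = mean ATP rescue above about 67%, or every replicate alone reaching that limit, limit read from the data, passing the limit was not always enough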;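 note: myotubes were challenged with 10 µM simvastatin during compound exposure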
FGF22 binding: FGF22 (human) thermal shift binding | Q9HCT0 | recombinant FGF22 thermal shift, SYPRO orange fluorescence; percent of sucrose octasulfate shift, DMSO zero | activity (Tm shift, normalised), % at 9.99 µM | actives 1.5% (n = 340,000) | AID 651658;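 active = mean Tm shift, scaled 0 neutral to 100 positive control, at about 1.3% or above, every replicate too, limit read from the data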
Target sequence (Q9HCT0 whole entry, looked up): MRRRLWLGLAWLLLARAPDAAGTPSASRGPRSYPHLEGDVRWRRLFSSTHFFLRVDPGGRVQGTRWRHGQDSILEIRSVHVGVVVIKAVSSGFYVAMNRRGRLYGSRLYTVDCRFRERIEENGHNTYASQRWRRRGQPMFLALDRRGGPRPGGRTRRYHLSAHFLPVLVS
Numbers without * were called inactive; nt = no result given; ! = a repeat was not active. The list is not random: actives were taken first. Their share in the collection is about 4%.

SMILES | rRNA inh HTS | FN deposition inh | E-selectin induc | SIRT5 block | Statin myotox sup | FGF22 binding
NS(=O)(=O)c1ccc(F)c(C(=O)O)c1 | 3 | 1 | nt | 19* | -1 | 0
C[C@@H]1CN([C@H](C)CO)C(=O)c2cc(NC(=O)Nc3ccc4c(c3)OCO4)ccc2O[C@@H](C)CCCCO[C@@H]1CN(C)C(=O)C1CCCCC1 | -4 | nt | 0 | 9 | nt | 0
O=C(CN1CCC(C(=O)c2cccc(F)c2)CC1)NCc1cccs1 | nt | 0 | nt | 0 | nt | 43*
O=C(Cc1cccc(C(F)(F)F)c1)Nc1ccccc1 | -19 | 1 | nt | -2 | nt | 43
C[C@H]1CN([C@@H](C)CO)C(=O)c2cc(NS(=O)(=O)c3cn(C)cn3)ccc2O[C@@H]1CN(C)Cc1ccncc1 | 2 | nt | 49* | 10 | 20 | 0
O=C(/C(=C/O)N=Nc1cccc(C(F)(F)F)c1)c1ccccc1 | 7 | nt | nt | 3 | nt | 43*
CCOC(=O)c1ccc(NC(=S)N2CCCC(C(=O)OCC)C2)cc1 (configuration not stated) | -12 | -2 | 6 | -1 | 90* | 0
N#C[C@H]1[C@H](c2ccc(-c3ccc(F)cc3)cc2)[C@@H](CO)N1C(=O)Cc1ccccc1 | -3 | 5 | -1 | 3 | 70* | 0
Cc1cc(C)cc(OCC(=O)Nc2ccc3c(c2)OCCO3)c1 | -11 | -10 | 0 | 0 | nt | 43*
Cc1nc2nc(CSc3nnc(C)s3)cc(=O)n2[nH]1 | 2 | 1 | 2 | -2 | 107*! | 0
CCNc1sc(S(C)(=O)=O)nc1S(=O)(=O)c1ccc(Cl)cc1 | 7 | -1 | 4 | 0 | nt | 43*
CO[C@H](CN(C)C(=O)Nc1ccc(F)cc1)[C@@H](C)CN(Cc1ccccc1Cl)[C@H](C)CO | -1 | -19 | 0 | 0 | -6 | 0
COc1ccc(NC(=O)N/C=C/c2ccco2)cc1 | 6 | 10 | nt | 1 | 4 | 43*
Clc1ccc(-c2noc(CN3CCOCC3)n2)cc1 | 13 | 0 | 1 | -3 | nt | nt
O=C(NC1CCCCC1)N[C@H]1CC[C@@H](CCNS(=O)(=O)c2ccccc2)O[C@H]1CO | 1 | nt | 1 | -1 | 0 | 0
COc1ccc(S(=O)(=O)N(C)C[C@H]2OCCCC[C@@H](C)Oc3ccc(N(C)C)cc3C(=O)N([C@@H](C)CO)C[C@@H]2C)cc1 | -4 | nt | 0 | 0 | -3 | -1
O=C(Nc1ccc2nc(-c3ccc4nc[nH]c4c3)[nH]c2c1)c1cccs1 | nt | 13 | nt | nt | -13 | nt
C/C(=N\N=C1\NC(=O)C(Cc2ccccc2)S1)c1ccccc1 (configuration not stated) | -52* | -1 | 0 | -1 | nt | 0
C[C@H]1CCCCO[C@H](CN(C)S(=O)(=O)c2ccc(Cl)cc2)[C@@H](C)CN([C@@H](C)CO)C(=O)c2cc(NS(=O)(=O)c3ccc(F)cc3)ccc2O1 | -1 | -7 | nt | 23* | -17 | 0
COc1ccc2c3c(n(C)c2c1)[C@@H](CO)N(C(=O)Cc1ccccc1)CC31CCN(C)CC1 | 0 | nt | 0 | nt | nt | 0
COc1ccc(C#Cc2ccc([C@H]3[C@@H](CO)N4CCCCN(C(=O)Nc5ccc(F)cc5)C[C@H]34)cc2)cc1 | -53 | nt | 0 | 5 | nt | -1
Cc1noc(C)c1NC(=O)N(C)C[C@H]1Oc2ccc(NC(=O)CCC(F)(F)F)cc2C(=O)N([C@@H](C)CO)C[C@H]1C | 3 | nt | -3 | -1 | 9 | nt
C[C@@H]1CN([C@@H](C)CO)C(=O)c2cc(NC(=O)C3CC3)ccc2O[C@@H]1CN(C)S(=O)(=O)c1cn(C)cn1 | 3 | nt | 0 | 25* | -26 | 0
Cc1nn(CC(=O)N2CCN(C)CC2)c(=O)c2c1sc1ccccc12 | 6 | 1 | nt | -1 | 4 | -1
C[C@H](CO)N1C[C@H](C)[C@@H](CN(C)Cc2ccc(C(=O)Nc3ccccc3N)cc2)Oc2ccc(NC(=O)Nc3cccc4ccccc34)cc2C1=O | 2 | nt | -10 | nt | 57 | 0
SMILES | rRNA inh HTS | FN deposition inh | E-selectin induc | SIRT5 block | Statin myotox sup | FGF22 binding
C[C@@H]1CN([C@H](C)CO)C(=O)c2cc(NC(=O)Nc3ccccc3)ccc2O[C@@H](C)CCCCO[C@@H]1CN(C)Cc1ccc(C(F)(F)F)cc1 | 0 | -8 | 0 | nt | nt | 0
O=C(CSc1n[nH]c(=O)[nH]c1=O)NC1CC1 | 11 | 7 | nt | -2 | nt | 44*
COC(=O)C(NC(C)=O)(Nc1nc(C)cs1)C(F)(F)F (configuration not stated) | nt | 0 | nt | nt | -10 | nt
Cc1ccc(S(=O)(=O)N(C)C[C@@H]2Oc3ccc(NS(=O)(=O)c4cn(C)cn4)cc3C(=O)N([C@@H](C)CO)C[C@@H]2C)cc1 | 4 | nt | 0 | nt | 7 | nt
O=C(CC(=O)c1cc(Cl)ccc1O)c1ccccc1 | -27* | nt | nt | -3 | 26 | 0
O=C(CCc1ccc(O)c(O)c1)NNC(=S)NCCc1ccccc1 | 0 | 7 | -1 | 10 | nt | 0
C[C@@H]1CCCCO[C@H](CN(C)C(=O)CCC(F)(F)F)[C@@H](C)CN([C@H](C)CO)C(=O)c2cc(NC(=O)Nc3ccccc3)ccc2O1 | -4 | 0 | 0 | 1 | nt | 0
CC(/C=C1\SC(=S)N(NS(=O)(=O)c2ccccc2)C1=O)=C\c1ccccc1 | -43* | -5 | 2 | 7 | 5 | 0
Cc1ccc(S(=O)(=O)Nc2ccc3c(c2)C(=O)N([C@@H](C)CO)C[C@H](C)[C@H](CN(C)C(=O)Nc2cccc4ccccc24)O3)cc1 | 1 | nt | 0 | 3 | 14 | 0
COCC(=O)N(C[C@@H]1N[C@H](CO)[C@H]1c1ccc(C2=CCCC2)cc1)C(C)C | 3 | -7 | 0 | nt | -38 | nt
Cc1oc(-c2ccc(Cl)cc2)nc1CS(=O)CC(=O)NC1CCCC1 (configuration not stated) | -2 | -11 | nt | -1 | 99* | 0
CCOC(=O)Cn1c(=O)oc2cc(S(=O)(=O)N(C)c3cccc(C)c3)ccc21 | -22* | 0 | 3 | nt | nt | 0
C=CCN(c1ccccc1OC)S(=O)(=O)c1cccc(C(=O)OC2CCOC2=O)c1 (configuration not stated) | -9 | nt | nt | nt | 114* | 0
Cc1noc(NS(=O)(=O)c2ccc(N3C(=O)c4ccccc4C3=O)cc2)c1C | nt | 2 | nt | nt | nt | nt
C[C@@H]1CN([C@@H](C)CO)C(=O)c2cccc(NS(=O)(=O)c3ccc(Cl)cc3)c2O[C@H]1CN(C)C(=O)Nc1ccc2c(c1)OCO2 | -3 | -5 | 98* | -12 | 37 | 0
O=C(c1ccco1)N1CCN(C(=O)C2CC2)CC1 | 2 | 2 | 37* | -1 | -5 | 0
COc1ccc(N2CCN(c3ccnc4cc(Cl)ccc34)CC2)cc1 | -2 | 0 | 0 | -4 | 3 | -1
Cc1ccc(S(=O)(=O)CC(=O)c2cc(C)c(O)c(C)c2)cc1 | -24* | -5 | 0 | -2 | 20 | 1
C[C@@H]1CCCCO[C@H](CN(C)C(=O)c2ccncc2)[C@H](C)CN([C@H](C)CO)C(=O)c2cc(NS(=O)(=O)c3cn(C)cn3)ccc2O1 | 1 | nt | 0 | -2 | nt | 1.7*
